Reference: ChEMBL document CHEMBL1687799, “Mutational analysis of flucytosine resistance in Candida glabrata” (2010)
Values after ≈ are worked out from the molar mass of the structure shown.

Assays:
Type in all cases: functional
Nakaseomyces glabratus [1] = assay: Antimicrobial activity against 5-fluorocytosine resistant and ura3 harboring Candida glabrata BG14 assessed as lowest concentration inhibiting growth >=80% by broth microdilution method
Procedure, shortened: (§1)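 Broth microdilution with 5FC or 5FU in RPMI 1640 buffered with 0.165 M MOPS, pH 7.0, plus 2% dextrose, replacing the YPD of the cited protocol. Drug stocks were in 50% DMSO, and final DMSO was ≤0.5%. Plates were incubated at 35°C and read at 630 nm. MIC was the lowest concentration giving ≥80% growth inhibition relative to the drug-free control.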

Nakaseomyces glabratus [2] = assay: Antimicrobial activity against 5-fluorocytosine resistant and ura3 harboring Candida glabrata 66032u assessed as lowest concentration inhibiting growth >=80% by broth microdilution method; procedure, shortened: as §1
Nakaseomyces glabratus [3] = assay: Antimicrobial activity against 5-fluorocytosine resistant Candida glabrata 66032-FC1 harboring Fur1 183K mutant assessed as lowest concentration inhibiting growth >=80% by broth microdilution method; procedure, shortened: as §1
Nakaseomyces glabratus [4] = assay: Antimicrobial activity against 5-fluorocytosine resistant Candida glabrata 66032-FC5 harboring Fcy1 A15D mutant assessed as lowest concentration inhibiting growth >=80% by broth microdilution method; procedure, shortened: as §1
Nakaseomyces glabratus [5] = assay: Antimicrobial activity against 5-fluorocytosine resistant Candida glabrata 66032 assessed as lowest concentration inhibiting growth >=80% by broth microdilution method; procedure, shortened: as §1
Nakaseomyces glabratus [6] = assay: Antimicrobial activity against 5-fluorocytosine resistant Candida glabrata isolate TE34-75 harboring FcY2J 1384F mutant assessed as lowest concentration inhibiting growth >=80% by broth microdilution method; procedure, shortened: as §1
Nakaseomyces glabratus [7] = assay: Antimicrobial activity against 5-fluorocytosine resistant and ura3 harboring Candida glabrata BG14-FC4 harboring Fcy1 E17stop mutant assessed as lowest concentration inhibiting growth >=80% by broth microdilution method; procedure, shortened: as §1
Nakaseomyces glabratus [8] = assay: Antimicrobial activity against 5-fluorocytosine resistant Candida glabrata 66032-FC3 harboring Fur1 G71V mutant assessed as lowest concentration inhibiting growth >=80% by broth microdilution method; procedure, shortened: as §1
Nakaseomyces glabratus [9] = assay: Antimicrobial activity against 5-fluorocytosine resistant and ura3 harboring Candida glabrata 66032u-FC10 harboring Fcy2L Q396stop mutant assessed as lowest concentration inhibiting growth >=80% by broth microdilution method; procedure, shortened: as §1
Nakaseomyces glabratus [10] = assay: Antimicrobial activity against 5-fluorocytosine resistant Candida glabrata 66032-FC2 harboring Fur1 deltaG73-V81mutant assessed as lowest concentration inhibiting growth >=80% by broth microdilution method; procedure, shortened: as §1
Nakaseomyces glabratus [11] = assay: Antimicrobial activity against 5-fluorocytosine resistant Candida glabrata isolate 20251.021 harboring Fcy1 T84L mutant assessed as lowest concentration inhibiting growth >=80% by broth microdilution method; procedure, shortened: as §1
Nakaseomyces glabratus [12] = assay: Antimicrobial activity against 5-fluorocytosine resistant Candida glabrata isolate TE34-78 harboring Fcr1 L136R mutant assessed as lowest concentration inhibiting growth >=80% by broth microdilution method; procedure, shortened: as §1
Nakaseomyces glabratus [13] = assay: Antimicrobial activity against 5-fluorocytosine resistant Candida glabrata 66032-FC4 harboring Fcy1 A15D mutant assessed as lowest concentration inhibiting growth >=80% by broth microdilution method; procedure, shortened: as §1
Nakaseomyces glabratus [14] = assay: Antimicrobial activity against 5-fluorocytosine resistant and ura3 harboring Candida glabrata 66032u-FC6 harboring Fcy1 T92deltastop mutant assessed as lowest concentration inhibiting growth >=80% by broth microdilution method; procedure, shortened: as §1
Nakaseomyces glabratus [15] = assay: Antimicrobial activity against 5-fluorocytosine resistant and ura3 harboring Candida glabrata BG14-FC8 harboring Fcy2L E238-V277dup mutant assessed as lowest concentration inhibiting growth >=80% by broth microdilution method; procedure, shortened: as §1
Nakaseomyces glabratus [16] = assay: Antimicrobial activity against 5-fluorocytosine resistant and ura3 harboring Candida glabrata 66032u-FC1 harboring Fcy2L W291stop mutant assessed as lowest concentration inhibiting growth >=80% by broth microdilution method; procedure, shortened: as §1
Nakaseomyces glabratus [17] = assay: Antimicrobial activity against 5-fluorocytosine resistant Candida glabrata isolate 20408.055 harboring Fur1 G210D mutant assessed as lowest concentration inhibiting growth >=80% by broth microdilution method; procedure, shortened: as §1
Nakaseomyces glabratus [18] = assay: Antimicrobial activity against 5-fluorocytosine resistant Candida glabrata 66032-FC6 harboring Fcy1 G11D mutant assessed as lowest concentration inhibiting growth >=80% by broth microdilution method; procedure, shortened: as §1
Nakaseomyces glabratus [19] = assay: Antimicrobial activity against 5-fluorocytosine resistant and ura3 harboring Candida glabrata 66032u-FC5 harboring Fcy2L E342stop mutant assessed as lowest concentration inhibiting growth >=80% by broth microdilution method; procedure, shortened: as §1
Nakaseomyces glabratus [20] = assay: Antimicrobial activity against 5-fluorocytosine resistant and ura3 harboring Candida glabrata 66032u-FC3 harboring Fcy1 H59D mutant assessed as lowest concentration inhibiting growth >=80% by broth microdilution method; procedure, shortened: as §1

In the case of `Nc1nc(=O)[nH]cc1F` [FLUCYTOSINE], the MIC (Nakaseomyces glabratus [1]) is reported as 0.03 mg/L (≈ 0.232 µM), the MIC (Nakaseomyces glabratus [2]) is reported as 0.008 mg/L (≈ 0.062 µM) and the MIC (Nakaseomyces glabratus [3]) is reported as no less than 32 mg/L. It also gave an MIC (Nakaseomyces glabratus [4]) of no less than 32 mg/L, an MIC (Nakaseomyces glabratus [5]) of 0.03 mg/L (≈ 0.232 µM) and an MIC (Nakaseomyces glabratus [6]) of 0.25 mg/L (≈ 1.94 µM). It also gave an MIC (Nakaseomyces glabratus [7]) of no less than 32 mg/L, an MIC (Nakaseomyces glabratus [8]) of no less than 32 mg/L and an MIC (Nakaseomyces glabratus [9]) of 1 mg/L (≈ 7.75 µM). For the same molecule, the MIC (Nakaseomyces glabratus [10]) was no less than 32 mg/L, the MIC (Nakaseomyces glabratus [11]) was no less than 32 mg/L and the MIC (Nakaseomyces glabratus [12]) was no less than 32 mg/L. For the same molecule, the MIC (Nakaseomyces glabratus [13]) was no less than 32 mg/L, the MIC (Nakaseomyces glabratus [14]) was no less than 32 mg/L and the MIC (Nakaseomyces glabratus [15]) was 1 mg/L (≈ 7.75 µM). It also gave an MIC (Nakaseomyces glabratus [16]) of 1 mg/L (≈ 7.75 µM), an MIC (Nakaseomyces glabratus [17]) of no less than 32 mg/L and an MIC (Nakaseomyces glabratus [18]) of no less than 32 mg/L. It also gave an MIC (Nakaseomyces glabratus [19]) of 1 mg/L (≈ 7.75 µM) and an MIC (Nakaseomyces glabratus [20]) of no less than 32 mg/L.
